Assay results published in article PMC3078945 (Clinical cancer research : an official journal of the …, 2011).
“Also recorded” adds a separate entry of the source. Like-named read-outs stand apart in the source and are kept apart here.

Tests used:
xenograft = conditions: cited from earlier work
[1] = test system: patients with advanced solid tumors; conditions: for AST/ALT G2 (number of patients) / Fatigue G4 (number of patients) / Hyponatremia G2 (number of patients) / Hyponatremia G3 (number of patients) / Hyponatremia G4 (number of patients) / Lymphopenia G2 (number of patients) / Lymphopenia G3 (number of patients) / Lymphopenia G4 (number of patients) / Nausea/vomiting G2 (number of patients) / Nausea/vomiting G3 (number of patients): cycle 1
mice = conditions: mouse, in vivo; cited from earlier work
Protein Kinase C = conditions: PKC; cited from earlier work
patients = conditions: cited from earlier work
advanced solid tumors = experiment: Antitumor activity; type: in vivo, human
[2] = test system: sphingosine-1-phophate (S1P) levels; experiment: Pharmacodynamics: plasma S1P levels after safingol; type: in vivo, human; conditions: for effect on S1P in plasma: across dose cohorts
Outline: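 Levels 1 h and 4 h after safingol were normalized to pre-treatment levels, with patients grouped by dose cohort. Values are cohort means with standard error.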

[3] = cited from earlier work
[4] = biological target: sphingosine kinase 1 (SphK); conditions: cited from earlier work
[5] = cited from earlier work; remark: listed apart in the source
solid tumor cells = conditions: safingol alone; cited from earlier work
[6] = Safingol plasma pharmacokinetics in the phase I trial; type: in vivo, human; conditions: for dose dependence of safingol PK parameters (Cmax, AUC): safingol 60–930 mg/m^2
Outline: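 Safingol was an egg-phospholipid/dextrose/lactic acid emulsion diluted to 1 mg/ml in saline and infused IV over 60–120 min at 60–930 mg/m2. […] Assay was HPLC-MS/MS with non-compartmental analysis.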

[7] = cohort 1 (safingol 60, cisplatin 75 mg/m^2), N=4
[8] = cohort 2 (safingol 120, cisplatin 75 mg/m^2), N=3
[9] = cohort 3 (safingol 240, cisplatin 75 mg/m^2), N=3
[10] = cohort 4 (safingol 240, cisplatin 60 mg/m^2), N=6
[11] = cohort 5 (safingol 360, cisplatin 60 mg/m^2), N=3
[12] = cohort 6 (safingol 480, cisplatin 60 mg/m^2), N=3
[13] = cohort 7 (safingol 600, cisplatin 60 mg/m^2), N=3
[14] = cohort 8 (safingol 750, cisplatin 60 mg/m^2), N=6
[15] = cohort 9 (safingol 930, cisplatin 60 mg/m^2), N=6
[16] = cohort 10 (safingol 840, cisplatin 60 mg/m^2), N=6
[17] = safingol + cisplatin, 6 patients
[18] = safingol + cisplatin, 37 patients evaluable
[19] = cohorts 8–10, safingol 750–930 mg/m^2

CCCCCCCCCCCCCCC[C@H](O)[C@@H](N)CO [Safingol, (2S,3S)-2-amino-1,3-octadecanediol]
effect on antitumor activity of cisplatin in xenografts (xenograft): can increase the antitumor activity of cisplatin without increasing toxicity
upper limit of the 95% posterior interval of DLT rate ([1]; MTD cohort): 40%
DLT rate for the MTD cohort ([1]; cohort 10, 1/6): 17%
hemolysis ([1]; current study, careful monitoring): no hemolysis was observed in any patient
AST/ALT G2 (number of patients) [1, 7]: 0
Fatigue G4 (number of patients) [1, 7]: 0
Hyponatremia G2 (number of patients) [1, 7]: 0
Hyponatremia G3 (number of patients) [1, 7]: 1
Hyponatremia G4 (number of patients) [1, 7]: 0
Lymphopenia G2 (number of patients) [1, 7]: 0
Lymphopenia G3 (number of patients) [1, 7]: 1
Lymphopenia G4 (number of patients) [1, 7]: 0
Nausea/vomiting G2 (number of patients) [1, 7]: 0
Nausea/vomiting G3 (number of patients) [1, 7]: 0
AST/ALT G2 (number of patients) [1, 8]: 0
Fatigue G4 (number of patients) [1, 8]: 0
Hyponatremia G2 (number of patients) [1, 8]: 0
Hyponatremia G3 (number of patients) [1, 8]: 0
Hyponatremia G4 (number of patients) [1, 8]: 0
Lymphopenia G2 (number of patients) [1, 8]: 0
Lymphopenia G3 (number of patients) [1, 8]: 1
Lymphopenia G4 (number of patients) [1, 8]: 0
Nausea/vomiting G2 (number of patients) [1, 8]: 1
Nausea/vomiting G3 (number of patients) [1, 8]: 0
AST/ALT G2 (number of patients) [1, 9]: 0
Fatigue G4 (number of patients) [1, 9]: 0
Hyponatremia G2 (number of patients) [1, 9]: 0
Hyponatremia G3 (number of patients) [1, 9]: 1
Hyponatremia G4 (number of patients) [1, 9]: 0
Lymphopenia G2 (number of patients) [1, 9]: 0
Lymphopenia G3 (number of patients) [1, 9]: 0
Lymphopenia G4 (number of patients) [1, 9]: 0
Nausea/vomiting G2 (number of patients) [1, 9]: 3
Nausea/vomiting G3 (number of patients) [1, 9]: 0
AST/ALT G2 (number of patients) [1, 10]: 1
Fatigue G4 (number of patients) [1, 10]: 0
Hyponatremia G2 (number of patients) [1, 10]: 0
Hyponatremia G3 (number of patients) [1, 10]: 0
Hyponatremia G4 (number of patients) [1, 10]: 0
Lymphopenia G2 (number of patients) [1, 10]: 0
Lymphopenia G3 (number of patients) [1, 10]: 3
Lymphopenia G4 (number of patients) [1, 10]: 0
Nausea/vomiting G2 (number of patients) [1, 10]: 0
Nausea/vomiting G3 (number of patients) [1, 10]: 0
AST/ALT G2 (number of patients) [1, 11]: 1
Fatigue G4 (number of patients) [1, 11]: 0
Hyponatremia G2 (number of patients) [1, 11]: 0
Hyponatremia G3 (number of patients) [1, 11]: 0
Hyponatremia G4 (number of patients) [1, 11]: 0
Lymphopenia G2 (number of patients) [1, 11]: 0
Lymphopenia G3 (number of patients) [1, 11]: 1
Lymphopenia G4 (number of patients) [1, 11]: 0
Nausea/vomiting G2 (number of patients) [1, 11]: 0
Nausea/vomiting G3 (number of patients) [1, 11]: 0
AST/ALT G2 (number of patients) [1, 12]: 0
Fatigue G4 (number of patients) [1, 12]: 0
Hyponatremia G2 (number of patients) [1, 12]: 0
Hyponatremia G3 (number of patients) [1, 12]: 0
Hyponatremia G4 (number of patients) [1, 12]: 0
Lymphopenia G2 (number of patients) [1, 12]: 0
Lymphopenia G3 (number of patients) [1, 12]: 0
Lymphopenia G4 (number of patients) [1, 12]: 0
Nausea/vomiting G2 (number of patients) [1, 12]: 0
Nausea/vomiting G3 (number of patients) [1, 12]: 0
AST/ALT G2 (number of patients) [1, 13]: 0
Fatigue G4 (number of patients) [1, 13]: 0
Hyponatremia G2 (number of patients) [1, 13]: 0
Hyponatremia G3 (number of patients) [1, 13]: 0
Hyponatremia G4 (number of patients) [1, 13]: 0
Lymphopenia G2 (number of patients) [1, 13]: 0
Lymphopenia G3 (number of patients) [1, 13]: 0
Lymphopenia G4 (number of patients) [1, 13]: 0
Nausea/vomiting G2 (number of patients) [1, 13]: 0
Nausea/vomiting G3 (number of patients) [1, 13]: 0
AST/ALT G2 (number of patients) [1, 14]: 1
Fatigue G4 (number of patients) [1, 14]: 0
Hyponatremia G2 (number of patients) [1, 14]: 0
Hyponatremia G3 (number of patients) [1, 14]: 0
Hyponatremia G4 (number of patients) [1, 14]: 0
Lymphopenia G2 (number of patients) [1, 14]: 0
Lymphopenia G3 (number of patients) [1, 14]: 0
Lymphopenia G4 (number of patients) [1, 14]: 0
Nausea/vomiting G2 (number of patients) [1, 14]: 0
Nausea/vomiting G3 (number of patients) [1, 14]: 0
AST/ALT G2 (number of patients) [1, 15]: 1
Fatigue G4 (number of patients) [1, 15]: 0
Hyponatremia G2 (number of patients) [1, 15]: 0
Hyponatremia G3 (number of patients) [1, 15]: 1
Hyponatremia G4 (number of patients) [1, 15]: 0
Lymphopenia G2 (number of patients) [1, 15]: 0
Lymphopenia G3 (number of patients) [1, 15]: 2
Lymphopenia G4 (number of patients) [1, 15]: 0
Nausea/vomiting G2 (number of patients) [1, 15]: 0
Nausea/vomiting G3 (number of patients) [1, 15]: 0
AST/ALT G2 (number of patients) [1, 16]: 0
Fatigue G4 (number of patients) [1, 16]: 0
Hyponatremia G2 (number of patients) [1, 16]: 0
Hyponatremia G3 (number of patients) [1, 16]: 2
Hyponatremia G4 (number of patients) [1, 16]: 0
Lymphopenia G2 (number of patients) [1, 16]: 0
Lymphopenia G3 (number of patients) [1, 16]: 0
Lymphopenia G4 (number of patients) [1, 16]: 0
Nausea/vomiting G2 (number of patients) [1, 16]: 1
Nausea/vomiting G3 (number of patients) [1, 16]: 0
maximum administered dose ([1]; exceeded the MTD): 930 mg/m^2
DLT from safingol (principal DLT) ([1]; in combination with cisplatin): hepatic enzyme elevation
overall tolerability of the drug combination ([1]; in vivo): well tolerated with no major increase in toxicities over those of cisplatin alone
maximum tolerated dose (MTD) ([1]; safingol over 120 min with cisplatin 60 mg/m^2, every 3 weeks): 840 mg/m^2
recommended phase 2 dose ([1]; with cisplatin 60 mg/m^2, every 3 weeks): 840 mg/m^2
hepatic toxicity in mice (mice): increases in ALT and histological changes consistent with hepatocyte autophagy
Ki (Protein Kinase C): 33 µM
safingol-associated toxicity (patients; phase I study with doxorubicin): a single episode of grade 1 hemolysis
hepatic toxicity (patients; safingol doses not exceeding 120 mg/m^2 with doxorubicin): no hepatic toxicity was observed
dose-limiting toxicity (patients; safingol up to 120 mg/m^2 every three weeks with doxorubicin): no dose-limiting toxicity observed
duration of stable disease (advanced solid tumors; other patient with adrenal cortical cancer): 7.2 m
average duration of stable disease (advanced solid tumors; [17]): 3.3 m
range of duration of stable disease (advanced solid tumors; [17]): 1.8 – 7.2 m
average duration of stable disease (advanced solid tumors; safingol + cisplatin, 6 patients, listed as S): 3.3 months
best response (advanced solid tumors; [18]): stable disease
number of patients with stable disease (advanced solid tumors; [18]): 6
effect on S1P in plasma [2]: dose-dependent decreases; also recorded: significant decreases
effect on S1P in plasma ([2]; listed as S): dose-dependent reduction
time dependence of S1P levels ([2]; safingol 930 mg/m^2, p = 0.001): lower 4 hours post-treatment than at 1 hour post-treatment
decrease of S1P levels relative to pre-treatment ([2]; safingol doses of over 750 mg/m^2, p < 0.001): about half
effect on in vitro antitumor effect of doxorubicin, cisplatin and mitomycin C [3]: increases the in vitro antitumor effect
Ki ([4]; SphK): 5 µM
Ki ([4]; competitive inhibitor of SphK): ~5 µM
pharmacokinetic interaction with doxorubicin ([5]; phase I study with doxorubicin): No significant pharmacokinetic interaction
Cmax ([5]; read-out: mean Cmax, safingol 60 mg/m^2, study of safingol and doxorubicin): 1300 nM
cell death mechanism (solid tumor cells): induces cell death by autophagy
pharmacokinetic interaction of safingol with cisplatin (day 1 vs day 8) ([6]; cohorts 1–7, listed as S): no significant interaction
duration of safingol concentration over 20 µM [6, 19]: < 1 h
time safingol levels of at least 5 µM persist after treatment [6, 19]: at least 4 hours
AUC ([6]; human, plasma, intravenous, Mean day 1 safingol AUC, safingol 600 – 930 mg/m^2): 102 to 110 µM·h
Cmax ([6]; human, plasma, intravenous, Mean day 1 safingol Cmax, safingol 600 – 930 mg/m^2): 23900 to 26800 nM
increase in AUC per 100 mg/m^2 increase in safingol dose ([6]; on average): 10 µM·h
increase in Cmax per 100 mg/m^2 increase in safingol dose ([6]; on average): 3000 nM
dose dependence of safingol PK parameters (Cmax, AUC) [6]: increased in a linear and dose-proportional manner; also recorded: increased linearly with dose
dose dependence of safingol PK parameters (Cmax, AUC) ([6]; listed as S): linear throughout the dose range
